The source of these data is ChEMBL document CHEMBL3822425, “Isatin Derived Spirocyclic Analogues with α-Methylene-γ-butyrolactone as Anticancer Agents: A Structure-Activity Relationship Study” (J Med Chem, 2016).

The test system of series [1] is MDA-MB-231. In words: Cytotoxicity against human MDA-MB-231 cells assessed as cell growth inhibition after 3 days by presto blue dye based plate reader method. It is filed as functional. The method, boiled down: (§1)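 Cells in DMEM high glucose/10% FBS (A2780 in RPMI/10% FBS), 4,000 per well, overnight, then 40 to 0.039 µM or vehicle, 24, 48, 72 h at 37°C, 5% CO2; PrestoBlue 15 min, fluorescence 560ex/590em; growth as 100×[(T−Tz)/(C−Tz)] per NCI algorithm.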

The test system of series [2] is SW480. In words: Cytotoxicity against human SW480 cells assessed as cell growth inhibition after 3 days by presto blue dye based plate reader method. It is filed as functional. The note with it: SW480, 72 h.
The nature of series [3]: Cytotoxicity against human MIAPaCa2 cells assessed as cell growth inhibition after 3 days by presto blue dye based plate reader method. It is filed as functional. The following applies: MIA PaCa-2, 72 h. In a few lines:
as §1

For series [4], the system named is HeLa. The series is described as follows: Cytotoxicity against human HeLa cells expressing GFP assessed as cell growth inhibition after 3 days by presto blue dye based plate reader method. It is filed as functional. The note with it: 72 h. The method, boiled down: as §1
Series [5] relates to A2780. In words: Cytotoxicity against human A2780 cells assessed as cell growth inhibition after 3 days by presto blue dye based plate reader method. The note with it: A2780, 72 h. In kind it is functional. The method, boiled down: as §1
Series [6] has as its system A549. In words: Inhibition of TNFalpha-induced IKKbeta-mediated NF-kappaB activity in human A549 cells at 10 uM after 2 hrs followed by TNFalpha addition for 7 hrs by ONE-Glo Luciferase reporter based luminescence assay. It is filed as cell-based. The method, boiled down:
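A549 luciferase cells grown 5 passages without TNFα then 2 passages with or without 5 ng/mL TNFα; 50,000 per well overnight; 10 µM compound 2 h; then 20 ng/mL TNFα 7 h; PrestoBlue 10 min (560ex/590em) viability; ONE-Glo 10 min, luminescence 1000 ms.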

For series [7], the system named is A549. In words: Inhibition of TNFalpha-induced IKKbeta-mediated NF-kappaB activity in human A549 cells at 10 uM after 2 hrs followed by TNFalpha addition for 7 hrs by ONE-Glo Luciferase reporter based luminescence assay.
Series [8] addresses T1, serum albumin (Homo sapiens, UniProt P02768). In words: Binding affinity to human serum albumin assessed as half life by HPLC analysis. In kind it is ADME.
Series [9] has as its target T1, serum albumin. In words: Binding affinity to human serum albumin assessed as half life by MS analysis. In kind it is ADME.
Series [10] has as its target T2, Inhibitor of nuclear factor kappa-B kinase subunit beta (Homo sapiens) (UniProt O14920).
T2 sequence (whole entry): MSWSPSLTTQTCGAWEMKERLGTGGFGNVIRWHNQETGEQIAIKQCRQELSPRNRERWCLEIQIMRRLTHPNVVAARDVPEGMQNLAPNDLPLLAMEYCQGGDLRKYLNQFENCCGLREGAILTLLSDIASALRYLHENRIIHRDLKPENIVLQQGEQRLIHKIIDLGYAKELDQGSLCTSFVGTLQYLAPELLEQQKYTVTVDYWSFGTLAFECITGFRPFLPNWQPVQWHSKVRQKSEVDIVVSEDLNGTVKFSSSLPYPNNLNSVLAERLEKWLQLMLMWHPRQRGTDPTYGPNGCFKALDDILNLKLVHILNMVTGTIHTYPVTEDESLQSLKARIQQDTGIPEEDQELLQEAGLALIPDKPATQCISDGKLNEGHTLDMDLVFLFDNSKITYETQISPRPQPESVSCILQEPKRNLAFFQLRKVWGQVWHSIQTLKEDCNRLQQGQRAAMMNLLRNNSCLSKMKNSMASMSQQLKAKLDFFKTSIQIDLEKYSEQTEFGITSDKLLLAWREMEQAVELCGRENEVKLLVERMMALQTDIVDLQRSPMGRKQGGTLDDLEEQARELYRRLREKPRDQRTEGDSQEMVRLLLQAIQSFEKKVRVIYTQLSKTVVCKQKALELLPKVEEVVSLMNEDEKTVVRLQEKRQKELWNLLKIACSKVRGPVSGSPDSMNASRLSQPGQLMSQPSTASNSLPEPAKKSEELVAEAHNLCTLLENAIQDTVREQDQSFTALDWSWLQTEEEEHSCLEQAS
The series is described as follows: Inhibition of IKKbeta in human MDA-MB-231 cells assessed as reduction in IkappaBalpha phosphorylation by Western blot analysis. In kind it is cell-based. In a few lines:
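MDA-MB-231 cytoplasmic fractions: swelling 30 min on ice in HEPES/KCl/EDTA/DTT buffer with inhibitors, 1.25% NP-40, centrifuged; lysates on 4-20% gels, PVDF, anti-phospho-IκBα and anti-IκBα, tubulin or GAPDH loading control, ECL detection.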

Series [11] concerns the target T2, Inhibitor of nuclear factor kappa-B kinase subunit beta (Homo sapiens). In words: Covalent inhibition of IKKbeta (unknown origin) at 10 uM after 1 hr by rhodamine azide dye based SDS-PAGE method. The method, boiled down:
(§2)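 Purified IKKβ or p65 (250 ng in 200 µL) incubated 1 h with 10 µM alkyne probe; click reaction 1 h with 0.1 mM 5-TAMRA azide, 1 mM TCEP, 1 mM CuSO4, 0.1 mM TBTA; methanol precipitation, pellet in SDS buffer, 4-20% SDS-PAGE, fluorescence gel scanning.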

The species named for series [12] is Homo sapiens. The series is described as follows: Covalent inhibition of C-terminus truncated NF-kappaB p65 L15V/P180S/F309S/A439V/V462M mutant (unknown origin) at 10 uM after 1 hr by rhodamine azide dye based SDS-PAGE method. In a few lines:
as §2

Series [13] concerns the target T2, Inhibitor of nuclear factor kappa-B kinase subunit beta (Homo sapiens). In words: Inhibition of IKKbeta in human MIAPaCa2 cells assessed as reduction in IkappaBalpha phosphorylation at 10 to 20 uM by Western blot analysis. In kind it is cell-based. The following applies: MIA PaCa-2.
Series [14] relates to HeLa. The series is described as follows: Induction of apoptosis in human HeLa cells assessed as PARP cleavage after 24 to 48 hrs by Western blot analysis. In kind it is functional, cell-based. The method, boiled down: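 Cells collected with media and trypsinized pellet combined, lysed in RIPA buffer (pH 8.0), 4-20% SDS-PAGE, Western blot with anti-PARP to detect cleavage; HeLa timepoint 48 h.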

Series [15] has as its system HeLa. In words: Anticlonogenic activity against human HeLa cells assessed as inhibition of colony formation after 2 to 7 days by crystal violet staining. It is filed as functional, cell-based. In a few lines: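 HeLa cells seeded at 500-1000 per well, grown 24 h, drug-treated 48 h at 37°C (DMSO control), then fresh medium for 7 days; methanol fixed 15 min, 0.1% crystal violet 30 min at room temperature, colonies over 50 cells counted.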

In series [16] the test system is MDA-MB-231. In words: Cytotoxicity against human MDA-MB-231 cells assessed as cell growth inhibition at 0.039 to 40 uM by presto blue dye based plate reader method. It is filed as functional.

Active and inactive are the calls of the source. No cut-off for these calls is given here.

T1 sequence (P02768 whole entry): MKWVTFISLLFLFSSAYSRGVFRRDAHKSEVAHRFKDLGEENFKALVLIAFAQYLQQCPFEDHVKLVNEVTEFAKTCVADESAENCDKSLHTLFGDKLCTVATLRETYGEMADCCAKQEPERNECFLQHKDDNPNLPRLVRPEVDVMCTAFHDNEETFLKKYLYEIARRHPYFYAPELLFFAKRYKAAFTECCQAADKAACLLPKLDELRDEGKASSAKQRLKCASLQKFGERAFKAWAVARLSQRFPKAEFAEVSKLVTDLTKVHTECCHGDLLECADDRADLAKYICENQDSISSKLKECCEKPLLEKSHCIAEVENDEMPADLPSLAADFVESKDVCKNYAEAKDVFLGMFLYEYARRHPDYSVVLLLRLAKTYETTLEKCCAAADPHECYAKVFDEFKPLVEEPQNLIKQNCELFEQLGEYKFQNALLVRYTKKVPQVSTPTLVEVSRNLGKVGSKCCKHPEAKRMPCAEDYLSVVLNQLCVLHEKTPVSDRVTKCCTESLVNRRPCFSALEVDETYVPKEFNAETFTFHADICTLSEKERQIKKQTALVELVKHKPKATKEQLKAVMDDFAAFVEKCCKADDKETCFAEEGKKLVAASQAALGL

For `NC(=O)Nc1sc(-c2ccc(F)cc2)cc1C(N)=O`, the “growth inhibition (GI)” value in series [1] is “Active”. Take `C=CC(=O)N1CCC[C@@H](n2nc(-c3ccc(Oc4ccccc4)cc3)c3c(N)ncnc32)C1` [IBRUTINIB]: the half-inhibitory concentration (IC50) in series [2] turned out to be 25.6 µM; in series [3], 16.6 µM; in series [4], 16.8 µM. Besides, the EC50 in [5] stood at 20.1 µM. `C=C1CC(c2ccccc2)OC1=O` (stereo not drawn): the inhibition in series [6] came out at 25%.

For `N#Cc1c(C2CCNCC2)cc(-c2c(O)cccc2OCC2CC2)nc1N`, the “growth inhibition (GI)” value in series [1] is “Active”. As to `C=C1C(=O)OC2(C(=O)Nc3ccccc32)C1c1ccccc1` (stereo not drawn), the EC50 in series [5] turned out to be 3.8 µM. Turning to `C=C1CC(c2ccccn2)OC1=O` (stereo not drawn), the inhibition in series [6] is less than 25%. The compound `C=C1C(=O)O[C@@H]2C3O[C@]3(C)CC/C=C(\C)CC[C@@H]12` (stereo partly drawn) yielded an inhibition in series [7] of more than 95%. Also, the IC50 in [2] was found to be 15.3 µM; in [3], 9.8 µM; in [4], 5.7 µM. The half-life came to 66 min in series [8] and 37 min in [9]. Besides, the EC50 in [5] amounted to 12.9 µM. `C=C1CC(c2ccnc3ccccc23)OC1=O` (stereo not drawn): the inhibition result in [6] was “inactive”.

With `C=C1CC(c2cccc(OC)c2)OC1=O` (stereo not drawn), in series [6], the inhibition came to 25%. `C=C1CC(c2c(OC)ccc3ccccc23)OC1=O` (stereo not drawn): in series [6], the inhibition result was “Active”. Turning to `C=C(CC1(O)C(=O)Nc2ccccc21)C(=O)OC` (stereo not drawn), the inhibition entry in series [7] and in series [10] was “Active” throughout. In turn, `C=C1CC(c2ccc(OC)cc2)OC1=O` (stereo not drawn) came in with an inhibition in [6] of 25%.

For `C=C1CC(c2cccc(Br)n2)OC1=O` (stereo not drawn), the inhibition in series [6] worked out at 50%. For `O=C(Nc1ccc(Br)cc1)Nc1ccc2nc(-c3ccco3)c(-c3ccco3)nc2c1`, the “growth inhibition (GI)” value in series [1] was “Active”. On to `C#CCCN1C(=O)C2(CC(=C)C(=O)O2)c2ccccc21` (stereo not drawn), for which, in [6], the inhibition turned out to be 75%. For the same compound, the inhibition entry in [11] and in [12] was “Active” throughout. Further, in series [5], the EC50 is 5.5 µM. Turning to `C=C1CC(c2ccc(OC)c(OCc3ccccc3)c2)OC1=O` (stereo not drawn), the inhibition in [6] stood at 25%. Still for that read-out and setting: with `C=C1CC(c2ccc(F)cc2)OC1=O` (stereo not drawn) the figure was 25%. The same measure, in the same setting: then `C=C1CC(c2ccc(C3CC(=C)C(=O)O3)cc2)OC1=O` (stereo not drawn), with “Active”; and `C=C1CC(c2ccc(OC)c(OC)c2)OC1=O` (stereo not drawn), with 25%.

In the case of `C=C1CC2(OC1=O)C(=O)Nc1ccc(OC)cc12` (stereo not drawn), the EC50 in series [5] turned out to be 3.1 µM. Regarding `CCC(=O)N1CCC[C@@H](n2nc(-c3ccc(Oc4ccccc4)cc3)c3c(N)ncnc32)C1`, the figures for the IC50 in series [2], in [3] and in series [4] were 13.4 µM, 8.2 µM and 15.1 µM, respectively. Also, in series [5], the EC50 was found to be 15.2 µM. The compound `C=C1CC(c2ccc(OCc3ccccc3)cc2)OC1=O` (stereo not drawn) came in with an inhibition in [6] of 25%. The same measure, in the same setting: then `C=C1CC(c2c(OCc3ccccc3)ccc3ccccc23)OC1=O` (stereo not drawn), with less than 25%. As to `C/C1=C\CC[C@@]2(C)O[C@H]2[C@H]2OC(=O)C(C)[C@@H]2CC1` (stereo partly drawn), the inhibition in series [7] stood at 20%. The IC50 in series [2] is more than 100 µM; in series [3], 84.3 µM; in [4] it was 66.1 µM. For the same compound, the EC50 in series [5] is more than 100 µM.

Turning to `C=C1CC(c2cccc(C(F)(F)F)c2)OC1=O` (stereo not drawn), the inhibition in series [6] turned out to be 25%. As to `C=C1CC(c2cccc(OCc3ccccc3)c2)OC1=O` (stereo not drawn), the inhibition in series [6] came to 25%. As for `CC1CC2(OC1=O)C(=O)Nc1ccccc12` (stereo not drawn), the inhibition entry in series [13], in series [15] and in [10] was “inactive” in each case. Besides, in series [7], the inhibition came out at 5%. Further, the “growth inhibition (GI)” value in series [1] and in series [16] was “inactive” each time. In series [14], the result was inactive. In series [6], `C=C1CC(c2cccc3ccccc23)OC1=O` (stereo not drawn) showed an inhibition of 50%. Still for that read-out and setting: with `C=C1CC(c2ccc3ccccc3c2)OC1=O` (stereo not drawn) the figure was 50%. On to `C=C1CC2(OC1=O)C(=O)Nc1c([N+](=O)[O-])cc(Br)cc12` (stereo not drawn), for which the EC50 in series [5] turned out to be 2 µM. On the same count and under the same terms, with `C=C1CC2(OC1=O)C(=O)N(C)c1ccccc12` (stereo not drawn) the figure was 3.9 µM. For the compound `Cc1ccc(C)c2c1NC(=O)C21CC(C)C(=O)O1` (stereo not drawn), the IC50 in series [2], in series [3] and in [4] was more than 100 µM throughout. The EC50 in series [5] was more than 100 µM. Turning to `C=C1CC2(OC1=O)C(=O)N(Cc1ccccc1)c1ccccc12` (stereo not drawn), the EC50 in series [5] was determined as 2.7 µM. Still for that read-out and setting: with `C=C1CC2(OC1=O)C(=O)Nc1ccc(I)cc12` (stereo not drawn) the figure was 2.2 µM.
